From ChEMBL document CHEMBL1221266, “Synthesis and SAR of novel, 4-(phenylsulfamoyl)phenylacetamide mGlu4 positive allosteric modulators (PAMs) identified by functional high-throughput screening (HTS)” (Bioorg Med Chem Lett, 2010) come the findings set out here.

A word on the EC50: it is the concentration needed to bring the measured effect to its halfway point. In general, Emax refers to the maximal effect, on the per cent scale that the assay sets. As a reminder, the fraction unbound is free concentration divided by total concentration. Low readings indicate little free substance, high ones much free substance.

Data set [1] is described as follows: Metabolic stability in human liver microsomes assessed as compound remaining after 60 mins. It counts as ADME, Microsome. The conditions noted are these: read-out: Stability.
The target in data set [2] is T1, Metabotropic glutamate receptor 4 (Homo sapiens, UniProt Q14833). The data set can be described thus: Positive allosteric modulation of human mGlu4 receptor expressed in CHO cells assessed as potentiation of glutamate-induced calcium mobilization. It counts as functional, cell-based. The gist of the method: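 Human mGlu4 co-expressed with the chimeric G protein Gqi5 in CHO cells. Compounds were tested in the presence of an EC20 glutamate concentration as 1:3 serial dilutions starting at 30 μM. Values are the mean of triplicates run on one day. For % PHCCC, each compound's maximal response was divided by the response to the control PAM PHCCC measured that same day.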
(A change in cytosolic calcium serves as a functional read-out for many receptors and channels.)

For data set [3], the target named is T1, Metabotropic glutamate receptor 4. As to the kind of experiment: Positive allosteric modulation of human mGlu4 receptor expressed in CHO cells assessed as potentiation of glutamate-induced calcium mobilization relative to PHCCC. It counts as functional, cell-based. The gist of the method:
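Human mGlu4/Gqi5 CHO cells with an EC20 concentration of glutamate; compounds tested in 1:3 serial dilutions from 30 μM, in triplicate on one day. The maximal response elicited by each compound was divided by the response to the control PAM PHCCC measured on the same day.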

Data set [4] can be described thus: Metabolic stability in rat liver microsomes assessed as compound remaining after 60 mins. It counts as ADME, Microsome. The note with it: read-out: Stability. A general note: Microsomes from liver hold many membrane-bound enzymes, among them those of drug oxidation.
The species named for a further data set is Homo sapiens. As to the kind of experiment: Fraction unbound in human plasma.
Data set [5] can be described thus: Fraction unbound in rat plasma. It counts as ADME, cell-free.
For data set [6], the target named is T1, Metabotropic glutamate receptor 4. As to the kind of experiment: Positive allosteric modulation of human mGlu4 receptor expressed in CHO cells assessed as potentiation of glutamate-induced calcium mobilization at > 30 uM. Type of data set: functional, cell-based.

T1 sequence (Q14833 whole entry): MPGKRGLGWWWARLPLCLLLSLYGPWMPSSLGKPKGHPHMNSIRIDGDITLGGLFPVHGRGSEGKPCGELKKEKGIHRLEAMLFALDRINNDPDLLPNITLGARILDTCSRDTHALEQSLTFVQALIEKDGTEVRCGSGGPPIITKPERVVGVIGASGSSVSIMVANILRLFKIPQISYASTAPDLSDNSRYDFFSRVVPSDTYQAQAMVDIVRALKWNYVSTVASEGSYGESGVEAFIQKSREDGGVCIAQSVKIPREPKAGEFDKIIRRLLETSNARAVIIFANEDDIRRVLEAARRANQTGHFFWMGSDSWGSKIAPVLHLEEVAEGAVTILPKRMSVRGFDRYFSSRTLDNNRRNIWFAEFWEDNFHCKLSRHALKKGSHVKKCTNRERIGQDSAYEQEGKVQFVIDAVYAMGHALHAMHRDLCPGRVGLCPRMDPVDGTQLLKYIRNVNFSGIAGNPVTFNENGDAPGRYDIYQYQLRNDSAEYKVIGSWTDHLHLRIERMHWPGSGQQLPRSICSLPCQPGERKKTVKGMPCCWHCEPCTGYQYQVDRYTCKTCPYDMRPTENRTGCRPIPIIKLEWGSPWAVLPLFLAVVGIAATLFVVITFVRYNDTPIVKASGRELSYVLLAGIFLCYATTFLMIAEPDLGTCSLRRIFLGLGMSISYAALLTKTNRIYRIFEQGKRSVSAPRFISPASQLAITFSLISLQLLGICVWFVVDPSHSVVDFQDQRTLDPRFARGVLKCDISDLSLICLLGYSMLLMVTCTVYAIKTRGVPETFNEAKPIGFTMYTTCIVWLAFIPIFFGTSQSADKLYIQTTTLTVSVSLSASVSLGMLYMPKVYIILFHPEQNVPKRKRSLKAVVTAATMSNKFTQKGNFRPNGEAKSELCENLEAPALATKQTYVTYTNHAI

Consider `O=C(Nc1ccc(S(=O)(=O)Nc2ccccc2Cl)c(Cl)c1)c1ccccn1`, for which the remaining at 1 h in data set [1] was found to be 0.63%; in data set [4] it was 0.02%. Moreover, in data set [2], the EC50 was determined as 0.0198 µM. In addition, the Emax in data set [3] was determined as 102%.
As for `Cc1cc(C)c(NS(=O)(=O)c2ccc(NC(=O)c3ccccn3)cc2)c(C)c1`, the EC50 in data set [2] worked out at 0.159 µM. For the same compound, the fraction unbound came out at 0.001 in the data set listed under Homo sapiens and 0.003 in data set [5]. In data set [3], the Emax was found to be 60.5%. Also, in data set [4], the remaining at 1 h is 25.8%.
Regarding `O=C(Nc1ccc(S(=O)(=O)NCC2CC2)cc1)c1ccccn1`, in data set [2], the half-maximal effective concentration (EC50) was more than 5 µM. For the same compound, the Emax in data set [3] was determined as 70.2%.
In the case of `COc1ccccc1NS(=O)(=O)c1ccc(NC(=O)c2ccccn2)cc1OC`, the remaining at 1 h in data set [1] worked out at 1.3%; in data set [4], 0.05%. Further, the EC50 in data set [2] stood at 0.132 µM. Further, the fraction unbound in the data set filed under Homo sapiens is 0.003; in data set [5], 0.127. Moreover, the Emax in data set [3] came to 112%.
Consider `CC1CCN(S(=O)(=O)c2ccc(NC(=O)c3ccccn3)cc2)CC1`, for which the EC50 in data set [2] was 0.372 µM. The Emax in data set [3] stood at 35.8%.
Consider `O=C(Nc1ccc(S(=O)(=O)Nc2ccc(F)c(Cl)c2)cc1)c1ccccn1`, for which the Emax in data set [3] was determined as 19.8%. Also, in data set [6], the EC50 entry is listed as “Not Active”.
Regarding `O=C(Nc1ccc(S(=O)(=O)Nc2ccccc2Cl)cc1)c1cccc(F)n1`, in data set [2], the EC50 was 0.122 µM. Moreover, the Emax in data set [3] turned out to be 90%.
As to `O=C(Nc1ccc(Cl)c(S(=O)(=O)Nc2ccccc2Cl)c1)c1ccccn1`, the results for the remaining at 1 h in data set [1] and in data set [4] were 11.9% and 0.05%, respectively. Further, the EC50 in data set [2] was 0.731 µM. In data set [3], the Emax is 54.9%.
For the compound `O=C(Nc1ccc(S(=O)(=O)Nc2ccccc2Cl)cc1)c1ccsc1`, the half-maximal effective concentration (EC50) in data set [2] was 0.269 µM. In addition, in data set [3], the Emax amounted to 54.2%.
Consider `O=C(Nc1ccc(CS(=O)(=O)c2ccccc2Cl)cc1)c1ccccn1`, for which the EC50 in data set [2] came out at 2.17 µM. The Emax in data set [3] came to 46.5%.
`COc1cccc(C(=O)Nc2ccc(S(=O)(=O)Nc3ccccc3Cl)cc2)n1`: in data set [3], the Emax is 8.6%. For the same compound, the EC50 entry in data set [6] is reported as “Not Active”.
On to `O=C(Nc1ccc(S(=O)(=O)Nc2ccccc2Cl)cc1)c1nccs1`, for which the results for the remaining at 1 h in data set [1] and in data set [4] were 0.84% and 1.2%, respectively. For the same compound, in data set [2], the EC50 came to 0.0774 µM. The fraction unbound (in the data set filed under Homo sapiens; in data set [5]) was 0.001 throughout. The Emax in data set [3] was 79.4%.
Take `O=C(Nc1ccc(S(=O)(=O)NC2CCC2)cc1)c1ccccn1`: the EC50 in data set [2] was more than 5 µM. Also, in data set [3], the maximal effect (Emax) was determined as 64.4%.
On to `O=C(Nc1ccc(S(=O)(=O)Nc2ccc(Cl)c(C(F)(F)F)c2)cc1)c1ccccn1`, for which, in data set [3], the Emax amounted to 19.5%. In data set [6], the EC50 entry is listed as “Not Active”.
In the case of `O=C(Nc1ccc(S(=O)(=O)Nc2cc(F)ccc2F)cc1)c1ccccn1`, the EC50 in data set [2] was determined as 0.325 µM. Further, the Emax in data set [3] was 87.6%.
`O=C(Nc1ccc(S(=O)(=O)Nc2ccccc2Cl)cc1)c1ccncn1`: the EC50 in data set [2] worked out at 0.478 µM. For the same compound, the Emax in data set [3] came to 103%.
On to `O=C(Nc1ccc(S(=O)(=O)N2CCCC2)cc1)c1ccccn1`, for which, in data set [3], the Emax was found to be 15.4%. Further, the EC50 entry in data set [6] was “Not Active”.
In the case of `COCCNS(=O)(=O)c1ccc(NC(=O)c2ccccn2)cc1`, the EC50 in data set [2] was more than 10 µM. In addition, the Emax in data set [3] came to 22.1%.
In the case of `O=C(Nc1ccc(S(=O)(=O)N2CCc3ccccc32)cc1)c1ccccn1`, the Emax in data set [3] was 12%. In data set [6], the EC50 entry was “Not Active”.
Take `CN(c1ccccc1Cl)S(=O)(=O)c1ccc(NC(=O)c2nccs2)cc1`: the remaining at 1 h in data set [1] came to 0.1%; in data set [4], 0.08%. The EC50 in data set [2] worked out at 0.686 µM. Besides, the fraction unbound in the data set filed under Homo sapiens came out at 0.005; in data set [5], 0.37. The maximal response (Emax) in data set [3] was 25.4%.
For the compound `O=C(Nc1ccc(S(=O)(=O)Nc2ccccc2)cc1)c1ccccn1`, the EC50 in data set [2] is 0.177 µM. For the same compound, the Emax in data set [3] is 69.2%.
For `O=C(Nc1ccc(S(=O)(=O)NC2CC2)cc1)c1ccccn1`, in data set [2], the concentration for a half-maximal effect (EC50) was more than 10 µM. The maximal effect (Emax) in data set [3] was 23.7%.
On to `O=C(Nc1ccc(S(=O)(=O)NC2CCCCC2)cc1)c1ccccn1`, for which the EC50 in data set [2] came to 1.03 µM. The Emax in data set [3] is 63.1%.
For `O=C(Nc1ccc(S(=O)(=O)Nc2ccccc2Cl)cc1Cl)c1ccccn1`, the Emax in data set [3] turned out to be 8.1%. Moreover, in data set [6], the concentration for a half-maximal effect (EC50) entry is on record as “Not Active”.
Regarding `Cc1cc(C)c(NS(=O)(=O)c2ccc(NC(=O)c3ccco3)cc2)c(C)c1`, in data set [2], the EC50 came out at 5.96 µM. In addition, the free fraction (fraction unbound) in the data set listed under Homo sapiens was found to be 0.022; in data set [5] it was 0.082. Also, in data set [3], the Emax came to 52%. Moreover, the remaining at 1 h in data set [4] was determined as 93.3%.
Consider `O=C(Nc1ccc(S(=O)(=O)Nc2ccccc2Cl)cc1)c1ccccn1`, for which the remaining at 1 h in data set [1] and in data set [4] was 0.02% each time. Also, the EC50 in data set [2] stood at 0.027 µM. Further, the fraction unbound in the data set listed under Homo sapiens amounted to 0.001; in data set [5], 0.003. Moreover, the maximal effect (Emax) in data set [3] amounted to 88.2%.
With `CN(c1ccccc1Cl)S(=O)(=O)c1ccc(NC(=O)c2ccncn2)cc1`, the remaining at 1 h in data set [1] amounted to 2.5%; in data set [4], 3.3%. The EC50 in data set [2] turned out to be 0.99 µM. The fraction unbound in the data set listed under Homo sapiens was found to be 0.017; in data set [5], 0.027. For the same compound, the Emax in data set [3] turned out to be 31.1%.
Consider `O=C(Nc1ccc(S(=O)(=O)Cc2ccccc2Cl)cc1)c1ccccn1`, for which, in data set [3], the Emax came to 46.3%.
Consider `O=C(Nc1ccc(S(=O)(=O)Nc2ccccc2F)cc1)c1ccccn1`, for which the EC50 in data set [2] came to 0.206 µM. For the same compound, the Emax in data set [3] was 91.7%.
